One experiment has as its system 53BP1. Put plainly: Immunodepletion of PC-3 lysate with 53BP1 antibody. It counts as binding. The settings on record: IR 4 Gy, 1 hour, immunodepleted five times. The method in brief:
(§1)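 PC-3 cells were grown in RPMI with 10% FBS, irradiated (4 Gy), and lysed 1 h later. Lysate was immunodepleted five times with antibody to L3MBTL1 or to 53BP1, with preimmune sera as control. Read-out was Western blot: SDS-PAGE, transfer to nitrocellulose, blocking in TBS (pH 7.4) with 5% nonfat milk and 0.1% Tween 20, primary antibody overnight at 4°C, secondary 1 h at room temperature.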

Another experiment relates to L3MBTL1. Description: Immunodepletion of PC-3 lysate with L3MBTL1 antibody. The format is binding. The settings on record: IR 4 Gy, 1 hour, immunodepleted five times. In short, it runs like this: as §1
Experiment [1] deals with 53BP1 FFR polyubiquitination. Put plainly: In vivo ubiquitination assay of 53BP1 FFR. The format is cell-based. The settings on record: CPT treatment, fig. S2H.
The test system of a further experiment is 53BP1 polyubiquitination. Put plainly: In vivo ubiquitination assay of 53BP1. The format is cell-based. The note with it: CPT treatment, fig. S2E.
A further experiment deals with BPH1 cells. Description: Karyotype analysis, chromosome breaks. It counts as cell-based. The settings on record: SPOP F133V-expressing BPH1 cells, CPT 1 μM for 24 hours; largely reversed by 53BP1 co-KO.
Experiment [2] relates to SPOP-53BP1 interaction. Put plainly: Co-IP of SPOP-53BP1 interaction after DNA damage. The format is cell-based. The settings on record: DNA damage by CPT.
In experiment [3] the test system is SPOP-53BP1 interaction. Description: Co-IP of SPOP-53BP1 interaction in 293T cells with kinase inhibitors and IR. It counts as cell-based. The settings on record: IR for 1 hour. The method in brief: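 293T cells (DMEM, 10% FBS) transiently transfected with tagged constructs by lipofection, pretreated with kinase inhibitors (DMSO vehicle), then irradiated and harvested 1 h later. Lysed in BC100 buffer 24 h post-transfection; FLAG-tagged proteins pulled down on anti-FLAG M2 agarose, HA-tagged with anti-HA plus protein A/G beads, overnight at 4°C. Immunoblot on nitrocellulose with ECL detection.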

The target of experiment [4] is SPOP MATH domain (residues 28 to 164) D140G (human, UniProt O43791 28-164, D140G). Put plainly: crystal structure.
Chain of SPOP MATH domain (residues 28 to 164) D140G (O43791 28-164 D140G): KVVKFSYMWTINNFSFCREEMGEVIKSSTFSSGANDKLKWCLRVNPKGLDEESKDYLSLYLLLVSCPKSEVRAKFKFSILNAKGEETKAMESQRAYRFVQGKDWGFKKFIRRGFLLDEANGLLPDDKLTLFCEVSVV

Take “NPL4: valosin-containing protein/p97 cofactor NPL4”: in the experiment with 53BP1, the “fraction of NPL4 bound to 53BP1” value is reported as “approximately 10%”. Moreover, in the experiment with L3MBTL1, the “fraction of NPL4 bound to L3MBTL1” value is “approximately 33%”.

For the molecule `CC[C@@]1(O)C(=O)OCc2c1cc1n(c2=O)Cc2cc3ccccc3nc2-1` [CPT, camptothecin], the “effect on SPOP-increased 53BP1 FFR polyubiquitination” value in experiment [1] was “this effect was enhanced by CPT treatment”. Besides, in the experiment with 53BP1 polyubiquitination, the “effect on SPOP-induced polyubiquitination of 53BP1” value is given as “enhanced SPOP-induced polyubiquitination of 53BP1”. Moreover, the “number of intrachromosomal breaks per cell” value in the experiment with BPH1 cells is reported as “marked increase in the number of intrachromosomal breaks per cell”. In addition, the “effect on SPOP-53BP1 interaction” value in the experiment on SPOP-53BP1 interaction [2] is given as “markedly enhanced”.

Regarding `O=c1cc(-c2cccc3c2Sc2ccccc2S3)oc(N2CCOCC2)c1` [ATM kinase inhibitor], the “effect on SPOP-53BP1 interaction” value in the experiment on SPOP-53BP1 interaction [3] is “attenuated the SPOP-53BP1 interaction”.

B1: 53BP1 SBM synthetic peptide (residues 1636 to 1650) (peptide, UniProt Q12888 1636-1650, looked up)
peptide: PATPTASSSSSTTPT
B1: the binding result in experiment [4] is “binds”.

For the origin of these results see publication PMC8213225 (Science Advances, 2021).
